Here are results for 3 compounds from ChEMBL document CHEMBL1122296, “Plasmin-activated prodrugs for cancer chemotherapy. 2. Synthesis and biological activity of peptidyl derivatives of doxorubicin” (1983).

Holding throughout (type): functional
Experiment [1] relates to Mus musculus. As to the kind of experiment: Median survival of treated/ control animals (%T/C) was determined by in vivo antitumor activity against the B16 melanoma cell line at a dose of 60 mg/kg administered intraperitoneally on day 5. The conditions noted are these: route intraperitoneal. Put shortly: (§1)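 Murine B16 melanoma implanted intraperitoneally in mice. Drug given intraperitoneally on days 5, 9 and 13 after implantation, with dose expressed as doxorubicin equivalents. Read-out is %T/C, the median survival of treated animals over that of untreated controls.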

Experiment [2] can be described thus: Selectivity index between the ED50 value for normal cells to that of transformed chicken embryo fibroblast cells at 5 hr of treatment.
For experiment [3], the species on record is Gallus gallus. Briefly: Inhibitory activity against the [3H]-thymidine incorporation into DNA of normal chicken embryo fibroblasts at 5 hr of treatment. The conditions noted are these: read-out: ED50 (the source's name). On the technique in general: Incorporation of labelled thymidine or its analogues reports DNA synthesis.
For experiment [4], the species on record is Gallus gallus. As to the kind of experiment: Inhibitory activity against the [3H]thymidine incorporation into DNA of Rous Sarcoma virus transformed chicken embryo fibroblasts at 5 hr of treatment. The conditions noted are these: read-out: ED50 (the source's name).
The nature of experiment [5]: Degree of improvement in the selective cytotoxicity of the prodrug (drug 10) to that of the parent drug (drug 1) at 24 hr of treatment; Value is measured as 6.8 times.
Experiment [6] is described as follows: Degree of improvement in the selective cytotoxicity of the prodrug (drug 10) to that of the parent drug (drug 1) at 5 hr of treatment; Value is measured as 5.8 times.
A short description of experiment [7]: Selectivity index between the ED50 value for normal cells to that of transformed chicken embryo fibroblast cells at 24 hr of treatment.
Experiment [8] relates to Mus musculus. As to the kind of experiment: Median survival of treated/ control animals (%T/C) was determined by in vivo antitumor activity against the B16 melanoma cell line at a dose of 15 mg/kg administered intraperitoneally on day 5. The conditions noted are these: route intraperitoneal. Put shortly:
as §1

Experiment [9] concerns Mus musculus. Briefly: Median survival of treated/ control animals (%T/C) was determined by in vivo antitumor activity against the B16 melanoma cell line at a dose of 30 mg/kg administered intraperitoneally on day 5. Particulars: route intraperitoneal. The procedure, abridged: as §1
Experiment [10] concerns Mus musculus. Briefly: Median survival of treated/ control animals (%T/C) was determined by in vivo antitumor activity against the B16 melanoma cell line at a dose of 75 mg/kg administered intraperitoneally on day 5. Particulars: route intraperitoneal. Put shortly: as §1
Experiment [11] is filed under the species Gallus gallus. As to the kind of experiment: Inhibitory activity against the [3H]thymidine incorporation into DNA of Rous Sarcoma virus transformed chicken embryo fibroblasts at 24 hr of treatment. The conditions noted are these: read-out: ED50 (the source's name).
Experiment [12] has as its system Mus musculus. Briefly: Median survival of treated/ control animals (%T/C) was determined by in vivo antitumor activity against the B16 melanoma cell line at a dose of 5 mg/kg administered intraperitoneally on day 5. Particulars: route intraperitoneal. Put shortly:
as §1

In experiment [13] the test system is Mus musculus. Briefly: Median survival of treated/ control animals (%T/C) was determined by in vivo antitumor activity against the B16 melanoma cell line at a dose of 45 mg/kg administered intraperitoneally on day 5. The conditions noted are these: route intraperitoneal. Put shortly:
as §1

The species named for experiment [14] is Gallus gallus. Briefly: Inhibitory activity against the [3H]thymidine incorporation into DNA of normal chicken embryo fibroblasts at 24 hr of treatment. The conditions noted are these: read-out: ED50 (the source's name).
The test system of experiment [15] is Mus musculus. Briefly: Median survival of treated/ control animals (%T/C) was determined by in vivo antitumor activity against the B16 melanoma cell line at a dose of 1 mg/kg administered intraperitoneally on day 5. The conditions noted are these: route intraperitoneal. The procedure, abridged: as §1
The subject of experiment [16] is Mus musculus. Briefly: Median survival of treated/ control animals (%T/C) was determined by in vivo antitumor activity against the B16 melanoma cell line at a dose of 12 mg/kg administered intraperitoneally on day 5. The conditions noted are these: route intraperitoneal. Put shortly: as §1
The test system of experiment [17] is Mus musculus. As to the kind of experiment: Median survival of treated/ control animals (%T/C) was determined by in vivo antitumor activity against the B16 melanoma cell line at a dose of 3 mg/kg administered intraperitoneally on day 5. Particulars: route intraperitoneal. Put shortly: as §1
The test system of experiment [18] is Mus musculus. Briefly: Median survival of treated/ control animals (%T/C) was determined by in vivo antitumor activity against the B16 melanoma cell line at a dose of 6 mg/kg administered intraperitoneally on day 5. The conditions noted are these: route intraperitoneal. The procedure, abridged:
as §1

The subject of experiment [19] is Mus musculus. Briefly: Median survival of treated/ control animals (%T/C) was determined by in vivo antitumor activity against the B16 melanoma cell line at a dose of 9 mg/kg administered intraperitoneally on day 5. Particulars: route intraperitoneal. Put shortly: as §1

A word on the T/C: it is the result in the treated group divided by that in the control group, in per cent.

With `COc1cccc2c1C(=O)c1c(O)c3c(c(O)c1C2=O)C[C@@](O)(C(=O)CO)C[C@@H]3OC1CC(NC(=O)[C@H](CCCCN)NC(=O)[C@H](CC(C)C)NC(=O)[C@H](N)C(C)C)C(O)C(C)O1` (stereo partly specified), the T/C in the experiment with Mus musculus [1] is on record as 113%; in the experiment with Mus musculus [8], 103%; in the experiment with Mus musculus [9] it was 97%; in the experiment with Mus musculus [10], 121%; in the experiment with Mus musculus [12] it was 105%; with Mus musculus [13], 105%. The Selectivity index in experiment [2] turned out to be 2.1; in experiment [7] it was 3.8. In addition, the EC50 is 54000 nM in the experiment listed under Gallus gallus [3], 26000 nM in the experiment listed under Gallus gallus [4], 800 nM in the experiment filed under Gallus gallus [11] and 3000 nM in the experiment filed under Gallus gallus [14]. In addition, the Improvement in experiment [5] is on record as 6.8; in experiment [6], 5.8.
For the compound `COc1cccc2c1C(=O)c1c(O)c3c(c(O)c1C2=O)C[C@@](O)(C(=O)CO)C[C@@H]3OC1CC(NC(=O)[C@H](CCCCN)NC(=O)[C@H](CC(C)C)NC(=O)[C@@H](NC(=O)OC(C)(C)C)C(C)C)C(O)C(C)O1.Cl` (stereo partly specified), the T/C with Mus musculus [1] is given as 100%; in the experiment on Mus musculus [8], 100%; in the experiment on Mus musculus [9] it was 110%; in the experiment with Mus musculus [12] it was 105%.
Regarding `COc1cccc2c1C(=O)c1c(O)c3c(c(O)c1C2=O)C[C@@](O)(C(=O)CO)C[C@@H]3O[C@H]1C[C@H](N)[C@H](O)[C@H](C)O1` [DOXORUBICIN], the T/C came to 111% with Mus musculus [15]; 68% in the experiment on Mus musculus [16]; 137% in the experiment with Mus musculus [17]; 158% in the experiment on Mus musculus [18]; 90% in the experiment with Mus musculus [19]. Further, the Selectivity index came to 0.36 in experiment [2] and 0.56 in experiment [7]. Further, the EC50 in the experiment filed under Gallus gallus [3] was 900 nM; in the experiment listed under Gallus gallus [4], 2500 nM; in the experiment filed under Gallus gallus [11], 180 nM; in the experiment listed under Gallus gallus [14] it was 100 nM. Moreover, the Improvement in [5] was 6.8; in experiment [6], 5.8.
